The results in this text go back to ChEMBL document CHEMBL1141224, “Parallel solution-phase and microwave-assisted synthesis of new S-DABO derivatives endowed with subnanomolar anti-HIV-1 activity” (J Med Chem, 2005).

Test [1] deals with Human immunodeficiency virus type 1 reverse transcriptase (Human immunodeficiency virus 1), Q72547 [Y181I]. Description: Inhibition of Y181I mutant HIV1 reverse transcriptase by [3H]dTTP poly(rA)/oligo(dT) incorporation at 400 uM. The essentials:
(§1)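 RNA-dependent DNA polymerase assay of recombinant RT at 5–10 nM. Template: poly(rA)/oligo(dT) (0.3 μM 3'-OH ends) with 10 μM [3H]-dTTP. Run 10 min at 37 °C with increasing inhibitor. TCA-precipitated product was counted on GF/C filters. Highest concentration tested was 400 μM.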

Test [2] relates to Human immunodeficiency virus 1. Briefly: Antiviral activity against HIV1 IRLL98 mutant strain infected MT4 cells by MTT method. In kind it is functional, organism-based. The conditions noted are these: Human immunodeficiency virus 1, IRLL98, MT4. The method, boiled down:
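MT-4 cells infected with the HIV-1 mutant strain, or mock-infected for cytotoxicity, in the presence of a range of drug concentrations. Viable cells were counted by MTT colorimetric assay on day 5 post-infection. EC50 is the concentration that blocks 50% of HIV-induced cell death. Values are the mean of at least two experiments. IRLL98 carries RT mutations K101Q, Y181C and G190A, plus NRTI mutations.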
On the technique in general: Tetrazolium assays rely on reduction of a dye to a coloured formazan, in cell work by metabolically active cells.

Test [3] relates to Human immunodeficiency virus 1. Description: Antiviral activity against HIV1 Y188L mutant strain infected MT4 cells by MTT method. In kind it is functional, organism-based. The conditions noted are these: Human immunodeficiency virus 1, Y188L, MT4.
In test [4] the target is Human immunodeficiency virus type 1 reverse transcriptase (Human immunodeficiency virus 1) (UniProt Q72547). Description: Inhibition of wild type HIV1 reverse transcriptase by [3H]dTTP poly(rA)/oligo(dT) incorporation at 400 uM. The method, boiled down: as §1
The test system of test [5] is Human immunodeficiency virus 1. Description: Antiviral activity against HIV1 K103N mutant strain infected MT4 cells by MTT method. In kind it is functional, organism-based. The conditions noted are these: Human immunodeficiency virus 1, K103N.
For the next test, the system named is MT4. Description: Cytotoxicity against MT4 cells by MTT method. The class given is functional. The conditions noted are these: Homo sapiens. The essentials:
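Mock-infected MT-4 cells exposed to graded drug concentrations. Viability assessed by MTT colorimetric method at day 5. CC50 is the concentration causing 50% death of noninfected cells. Mean of at least two experiments.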

Test [6] relates to Human immunodeficiency virus type 1 reverse transcriptase (Human immunodeficiency virus 1), Q72547 [K103N]. Briefly: Inhibition of K103N mutant HIV1 reverse transcriptase by [3H]dTTP poly(rA)/oligo(dT) incorporation at 400 uM. The essentials:
as §1

In test [7] the test system is Human immunodeficiency virus 1. Description: Antiviral activity against wild type HIV1 NL4-3 infected MT4 cells by MTT method. The class given is functional, organism-based. The note with it: Human immunodeficiency virus 1, NL4-3, MT4. The essentials:
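MT-4 lymphoid cells infected with HIV-1 NL4-3 in the presence of graded drug concentrations. Viable cells counted by MTT colorimetric assay at day 5 post-infection. EC50 is the concentration protecting 50% of cells from HIV-induced death. Mean of at least two experiments.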

Test [8] concerns the target Human immunodeficiency virus type 1 reverse transcriptase (Human immunodeficiency virus 1) (UniProt Q72547).
The subject of test [9] is Human immunodeficiency virus type 1 reverse transcriptase (Human immunodeficiency virus 1), Q72547 [K103N].

The source made the active and inactive calls. The calls are words filed in the database; no cut-off is given here. Some results are limits rather than exact numbers.

The EC50 is the concentration that produces a half-maximal response. Low readings indicate higher potency in that assay, high ones lower potency in that assay. Usually CC50 stands for the concentration at which the toxic effect on the cells reaches its halfway point. The low end stands for greater toxicity to the cells, the high end for lower toxicity to the cells. In the case of `Cc1c(Cc2c(F)cccc2F)nc(SCc2ccc([N+](=O)[O-])cc2)[nH]c1=O`, the ID50 result in test [1], in [4] and in test [6] was “inactive” throughout. Moreover, the EC50 in test [2] is greater than 62 µM; in [3], greater than 62 µM; in [5], greater than 62 µM; in [7], 0.074 µM. Further, the CC50 in the test with MT4 was greater than 62 µM.

`Cc1c(O)nc(SCc2ccc(F)cc2)nc1Cc1c(Cl)cccc1Cl`: the ID50 result in test [1] and in test [6] was “inactive” each time. In addition, the EC50 in [2] is 2.7 µM; in test [3], greater than 61 µM; in test [5], 27 µM; in test [7], 0.11 µM. The CC50 in the test with MT4 is greater than 61 µM. This compound also returned an ID50 in test [8] of 16 µM.

As to `Cc1cn([C@H]2C[C@H](N=[N+]=[N-])[C@@H](CO)O2)c(=O)[nH]c1=O` [ZIDOVUDINE], the concentration giving a half-maximal response (EC50) in test [2] was found to be 0.008 µM; in test [3] it was 0.003 µM; in test [5] it was 0.003 µM; in test [7] it was 0.003 µM. The compound also registered a CC50 in the test with MT4 of 3.7 µM.

For the compound `O=C1Nc2ccc(Cl)cc2[C@@](C#CC2CC2)(C(F)(F)F)O1` [EFAVIRENZ], the EC50 in test [2] was found to be 0.2 µM; in test [5], 0.057 µM. Also, in the test on MT4, the cytotoxic concentration (CC50) is greater than 0.32 µM.

Turning to `Cc1c(O)nc(SCc2cccc(C#N)c2)nc1Cc1c(Cl)cccc1Cl`, the ID50 result in test [1] and in [6] was “inactive” throughout. Further, the EC50 is 5 µM in test [2], greater than 60 µM in test [3], greater than 60 µM in test [5] and 0.89 µM in [7]. In the test on MT4, the CC50 is greater than 60 µM. Besides, in test [8], the ID50 amounted to 9.5 µM.

For the compound `COc1ccc(CSc2nc(O)c(C)c(Cc3ccc(F)cc3)n2)cc1`, the ID50 entry in test [1], in test [4] and in [6] was “inactive” in each case. The EC50 in test [2], in [3], in test [5] and in test [7] was greater than 8.9 µM in each case. For the same compound, the CC50 with MT4 stood at 8.9 µM.

Take `COc1cc(CSc2nc(O)c(C)c(Cc3c(F)cccc3F)n2)cc(OC)c1`: the ID50 result in test [1], in [4] and in test [6] was “inactive” each time. For the same compound, the EC50 in [2] was greater than 60 µM; in test [3], greater than 60 µM; in test [5], greater than 60 µM; in test [7], 18 µM. This compound also came in with a CC50 in the test on MT4 greater than 60 µM.

For `COc1ccc(CSc2nc(O)c(C)c(Cc3c(Cl)cccc3Cl)n2)c(OC)c1`, the ID50 entry in test [1] and in test [6] was “inactive” each time. Moreover, the EC50 in [2] is greater than 55 µM; in test [3], greater than 55 µM; in [5] it was greater than 55 µM; in [7] it was 1.33 µM. In the test with MT4, this compound registered a CC50 greater than 55 µM. For the same compound, the ID50 in [8] is 25 µM.

Turning to `Cc1c(O)nc(SCc2ccc(Br)cc2)nc1Cc1c(Cl)cccc1Cl`, the ID50 result in test [1] is “inactive”. Further, the EC50 in test [2] is greater than 53 µM; in [3] it was greater than 53 µM; in test [5], greater than 53 µM; in [7] it was 0.79 µM. The ID50 was 9 µM in [9] and 0.39 µM in test [8]. In the test on MT4, this compound had a CC50 of 13 µM.

Turning to `COc1cc(CSc2nc(O)c(C)c(Cc3c(Cl)cccc3Cl)n2)cc(OC)c1`, the ID50 result in test [1] and in test [6] was “inactive” each time. Further, the EC50 was greater than 55 µM in [2], greater than 55 µM in [3], greater than 55 µM in test [5] and 33 µM in test [7]. This compound also returned a CC50 with MT4 greater than 55 µM. This compound also gave an ID50 in test [8] of 256 µM.

In the case of `CCOc1ccc(CSc2nc(O)c(C)c(Cc3c(Cl)cccc3Cl)n2)cc1`, the ID50 entry in test [1] and in [6] was “inactive” in each case. Also, the EC50 was 1.9 µM in test [2], greater than 58 µM in test [3], greater than 58 µM in [5] and 0.25 µM in [7]. Besides, the CC50 in the test on MT4 was greater than 58 µM. In [8], this compound gave an ID50 of 2 µM.

As to `Cc1c(O)nc(SCc2ccc(C#N)cc2)nc1Cc1c(Cl)cccc1Cl`, the ID50 entry in [1] and in [6] was “inactive” each time. In addition, the EC50 in [2] is 1 µM; in test [3], greater than 60 µM; in test [5], 0.1 µM; in [7], 0.17 µM. In the test with MT4, this compound registered a CC50 greater than 60 µM. In addition, the ID50 in test [8] was found to be 103 µM.

For `Cc1c(O)nc(SCc2ccc([N+](=O)[O-])cc2)nc1Cc1ccc(F)cc1`, the ID50 result in test [1], in test [4] and in test [6] was “inactive” in each case. Moreover, the EC50 in test [2], in [3], in test [5] and in test [7] was greater than 65 µM in each case. In the test on MT4, this compound showed a CC50 greater than 65 µM.

As to `Cc1c(O)nc(SCc2cccc(F)c2)nc1Cc1c(Cl)cccc1Cl`, in test [1], the ID50 entry was “inactive”. The EC50 is 2.2 µM in test [2], greater than 61 µM in test [3], greater than 61 µM in [5] and 0.15 µM in test [7]. The values for the ID50 in [9] and in test [8] were 35 µM and 2 µM, respectively. For the same compound, in the test on MT4, the CC50 is greater than 61 µM.

Take `Cc1c(O)nc(SCc2ccc3c(c2)OCO3)nc1Cc1c(Cl)cccc1Cl`: the ID50 entry in test [1] and in test [6] was “inactive” each time. In addition, the EC50 came to 0.51 µM in test [2], 33 µM in test [3], 5.3 µM in [5] and 0.12 µM in [7]. Also, the cytotoxic concentration (CC50) with MT4 is greater than 57 µM. Besides, the ID50 in test [8] worked out at 0.5 µM.

In the case of `Cc1c(O)nc(S(=O)(=O)Cc2ccc(Br)cc2)nc1Cc1c(Cl)cccc1Cl`, the ID50 result in test [1], in test [4] and in [6] was “inactive” throughout. Moreover, the EC50 in test [2], in test [3], in test [5] and in test [7] was greater than 50 µM each time. Further, the CC50 in the test with MT4 is greater than 50 µM.

As to `Cc1c(O)nc(SCc2ccc(C#N)cc2)nc1Cc1c(F)cccc1F`, the ID50 entry in [1] and in test [6] was “inactive” throughout. Besides, the EC50 in [2] is greater than 65 µM; in test [3], greater than 65 µM; in test [5] it was greater than 65 µM; in [7], 0.052 µM. This compound showed a CC50 in the test with MT4 greater than 65 µM. For the same compound, the ID50 in [8] is 0.76 µM.

In the case of `Cc1c(O)nc(SCc2ccc3c(c2)C(=O)c2ccccc2C3=O)nc1Cc1c(Cl)cccc1Cl`, the ID50 result in test [1] and in [6] was “inactive” each time. Also, the 50% effective concentration (EC50) in test [2] is greater than 48 µM; in test [3], greater than 48 µM; in [5], greater than 48 µM; in [7], 13 µM. Moreover, in the test with MT4, the CC50 was greater than 48 µM. Further, in [8], the ID50 stood at 3.5 µM.

With `COc1ccc(CSc2nc(O)c(C)c(Cc3c(Cl)cccc3Cl)n2)cc1OC`, the ID50 result in test [1] and in test [6] was “inactive” throughout. Further, the half-maximal effective concentration (EC50) in test [2] is 0.93 µM; in test [3] it was greater than 55 µM; in test [5] it was 10 µM; in test [7], 0.2 µM. For the same compound, the CC50 in the test with MT4 was greater than 55 µM. In test [8], this compound yielded an ID50 of 1.2 µM.

Consider `Cc1c(O)nc(SCc2ccc(Cl)cc2)nc1Cc1c(Cl)cccc1Cl`, for which the ID50 entry in test [1] and in test [6] was “inactive” in each case. Also, the EC50 was 2.1 µM in [2], greater than 59 µM in test [3], greater than 59 µM in test [5] and 0.47 µM in test [7]. Further, the CC50 in the test on MT4 was greater than 59 µM. Besides, the ID50 in test [8] was 20 µM.

For the compound `Cc1c(O)nc(SCc2ccccc2)nc1Cc1c(Cl)cccc1Cl`, the ID50 entry in [1] is “inactive”. Moreover, the EC50 in [2] was greater than 64 µM; in test [3], greater than 64 µM; in [5], greater than 64 µM; in [7] it was 0.83 µM. Further, the ID50 in test [9] was found to be 350 µM; in test [8] it was 2.5 µM. Moreover, the CC50 in the test with MT4 is greater than 64 µM.

As for `COc1ccc(CSc2nc(O)c(C)c(Cc3c(F)cccc3F)n2)cc1`, the ID50 entry in [1] is “inactive”. Besides, the EC50 stood at 0.69 µM in test [2], 10 µM in [3], 0.69 µM in [5] and 0.026 µM in test [7]. The ID50 in test [9] was found to be 3.5 µM; in test [8] it was 0.007 µM. This compound came in with a CC50 in the test with MT4 greater than 64 µM.
